The target in data set [1] is T1, BAG family molecular chaperone regulator 3 (Homo sapiens, UniProt O95817). The data set is described as follows: Binding affinity to full length recombinant human BAG3 assessed as dissociation constant by SPR analysis. Background: In SPR one partner is held on a chip, and binding of the other changes the refractive index at the surface.
Data set [2] deals with HeLa. The data set is described as follows: Induction of cell cycle arrest in human HeLa cells assessed as increase in hypodiploid nuclei at 10 to 50 uM incubated for 72 hrs by PI staining based flow cytometry analysis. It counts as functional. The note with it: dose 10-50 µM. The method in brief: (§1)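 HeLa cells (1×10^5/well) adhered 24 h, then treated 72 h with 10, 25 and 50 μM (reference inhibitor 1, 5, 10 μM), with 0.1 % DMSO negative and 10 % positive controls. Dead and live cells pooled, stained with 50 mg/L PI in 0.1 % citrate/0.1 % Triton X-100 for 30 min at 4 °C in the dark. Sub-G0/G1 percentage measured by flow cytometry, debris gated out.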
(In general: Flow cytometry measures light scatter and fluorescence of single cells or particles in a stream.)

In data set [3] the test system is HeLa. In words: Induction of apoptosis in human HeLa cells assessed as increase in caspase 9 expression incubated for 72 hrs by flow cytometry analysis. It counts as functional, cell-based. The note with it: dose 10-50 µM. Put shortly:
(§2)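 HeLa cells (2.5×10^5/well) treated 24 h after seeding for 72 h at 10, 25, 50 μM (reference inhibitor 10 μM) or 0.1 % DMSO. Fixed in 1 % formaldehyde (20 min, 4 °C), permeabilized with 0.1 % Triton, stained with anti-caspase 3, anti-caspase 9 or anti-p21 plus secondary antibodies. Read by flow cytometry as percentage of positive cells.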

The test system of data set [4] is HeLa. In words: Downregulation of FOXM1 expression in human HeLa cells incubated for 72 hrs by Western blot analysis. It counts as functional, cell-based. Put shortly: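 HeLa cells treated 72 h at 30 and 15 μM. Lysates (30 μg protein) separated on 10 % SDS-PAGE and blotted with anti-FOXM1 (1:500), β-tubulin as loading control. Detection by ECL, quantified by densitometry.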
For orientation: Immunoblotting shows a protein as a band on a membrane.

The species entered for data set [5] is Homo sapiens. In words: Inhibition of Hsp70 (unknown origin) ATPase activity assessed as residual activity at 50 uM by ATPase activity incubated for 1 hr by ADP-glo assay relative to control. The method in brief: (§3)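 HSP70 ATPase assay by ADP-Glo. HSP70 plus HSP40 pre-incubated with compound for 30 min at RT, then ATP added and reacted 1 h at 30 °C with 1 % DMSO final. ADP-Glo reagent added for 1 h, then detection reagent for 20 min, and luminescence read. Activity scaled between no-compound (100 %) and no-HSP70 (0 %) wells; run in duplicates.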

Data set [6] has as its system HeLa. The data set is described as follows: Upregulation of p21 expression in human HeLa cells incubated for 72 hrs by flow cytometry analysis. To be noted: dose 10-50 µM. Type of data set: functional, cell-based. The method in brief:
as §2

The test system of data set [7] is HeLa. In words: Downregulation of FOXM1 expression in human HeLa cells at 50 uM incubated for 72 hrs by Western blot analysis. Type of data set: functional, cell-based.
Data set [8] relates to HeLa. In words: Induction of apoptosis in human HeLa cells assessed as increase in apoptotic cells at 20 uM incubated for 72 hrs by Annexin V-FITC/PI staining based flow cytometry analysis relative to control. Type of data set: functional. Put shortly: (§4)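 HeLa cells (2×10^4) incubated 72 h at 20–50 μM. Stained with Annexin V-FITC and PI for 15 min at RT, then analysed by flow cytometry. Reported as percentage of live, apoptotic and necrotic cells versus control, mean ± SD of three independent experiments.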

Data set [9] has as its system HaCaT. The data set is described as follows: Cytotoxicity against human HaCaT cells at 10 to 50 uM incubated for 24 hrs by MTT assay. It counts as toxicity, cell-based. The note with it: dose 10-50 µM. The method in brief: (§5)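 HaCaT keratinocytes seeded at 5.0×10^3 cells/well in triplicate and allowed to attach for 24 h. Exposed to 10 and 50 μM for 24, 48 or 72 h with 0.1 % DMSO control, then read by MTT reduction (3 h, 37 °C) with absorbance at 570 nm.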

For data set [10], the system named is HeLa. The data set is described as follows: Induction of apoptosis in human HeLa cells assessed as increase in apoptotic cells at 50 uM incubated for 72 hrs by Annexin V-FITC/PI staining based flow cytometry analysis relative to control. It counts as functional. Put shortly:
as §4

In data set [11] the test system is HeLa. The data set is described as follows: Induction of apoptosis in human HeLa cells assessed as increase in apoptotic cells at 30 uM incubated for 72 hrs by Annexin V-FITC/PI staining based flow cytometry analysis relative to control. It counts as functional. Put shortly: as §4
The species named for data set [12] is Homo sapiens. In words: Inhibition of Hsp70 (unknown origin) ATPase activity assessed as residual activity at 10 uM by ATPase activity incubated for 1 hr by ADP-glo assay relative to control. Put shortly:
as §3

Data set [13] can be described thus: (§6) Binding affinity to recombinant human HSP70 assessed as dissociation constant by SPR analysis. Put shortly:
(§7)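 HSP70 amine-coupled on CM5 chip from 0.045 µg µl⁻¹ in 10 mM acetate pH 4.5, density 20 kRU, with unmodified reference surface. Compounds from 10 mM DMSO stocks diluted 1:20 in PBS-P (final 5.0 % DMSO), 10 concentrations by 1:2 dilution spanning 0–100 µM. Run at 25 °C, 20 µL/min, 90 s association, 400 s dissociation; KD reported ± SD.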

For data set [14], the system named is HaCaT. In words: Cytotoxicity against human HaCaT cells assessed as mortality at 10 to 50 uM incubated for 72 hrs by MTT assay. Type of data set: toxicity, cell-based. To be noted: dose 10-50 µM.
Data set [15] has as its system HeLa. In words: Induction of apoptosis in human HeLa cells assessed as increase in apoptotic cells incubated for 72 hrs by Annexin V-FITC/PI staining based flow cytometry analysis. Type of data set: functional, cell-based. The note with it: dose 20-50 µM. Put shortly:
as §4

Data set [16] deals with HaCaT. The data set is described as follows: Cytotoxicity against human HaCaT cells at 10 to 50 uM incubated for 72 hrs by MTT assay. It counts as toxicity, cell-based. The note with it: dose 10-50 µM. Put shortly: as §5
Data set [17] has as its system HaCaT. The data set is described as follows: Cytotoxicity against human HaCaT cells at 10 to 50 uM incubated for 48 hrs by MTT assay. Type of data set: toxicity, cell-based. To be noted: dose 10-50 µM. Put shortly: as §5
The test system of data set [18] is HeLa. In words: Induction of apoptosis in human HeLa cells assessed as increase in caspase 3 expression incubated for 72 hrs by flow cytometry analysis. Type of data set: functional, cell-based. To be noted: dose 10-50 µM. The method in brief:
as §2

The test system of data set [19] is HeLa. The data set is described as follows: Cytotoxicity against human HeLa cells assessed as mortality rate at 10 to 50 uM incubated for 72 hrs by MTT assay relative to control. Type of data set: functional. The note with it: dose 10-50 µM. The method in brief:
(§8)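 MTT reduction assay. Cells grown in DMEM/high glucose with 10 % FBS, 2 mM glutamine and penicillin/streptomycin at 37 °C, 5 % CO2. HeLa seeded at 3.5×10^3 and HaCaT at 5.0×10^3 cells/well, in triplicate. After 24 h attachment, compounds added at 10 and 50 μM for 72 h. Controls: 0.1 % DMSO (negative) and 10 % DMSO (positive). MTT added for 3 h at 37 °C, formazan dissolved in DMF/SDS (pH 4.5), absorbance read at 570 nm. Three independent experiments.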

In data set [20] the test system is HeLa. The data set is described as follows: Cytotoxicity against human HeLa cells assessed as cell viability incubated for 72 hrs by MTT assay.
The nature of data set [21]: Solubility of compound. It counts as physicochemical.
The species named for data set [22] is Homo sapiens. The data set is described as §6. The method in brief: as §7
The next data set has as its system A-375. In words: Cytotoxicity against human A-375 cells assessed as cell viability incubated for 72 hrs by MTT assay. It counts as functional, cell-based. The note with it: A-375, 72 h.
In another data set the test system is A549. The data set is described as follows: Cytotoxicity against human A549 cells assessed as cell viability incubated for 72 hrs by MTT assay. Type of data set: functional, cell-based. The note with it: A549, 72 h.
For data set [23], the target named is T1, BAG family molecular chaperone regulator 3. The data set is described as follows: Binding affinity to recombinant human BAG3 domain assessed as dissociation constant by SPR analysis.
Data set [24] deals with HeLa. In words: Induction of cell cycle arrest in human HeLa cells assessed as increase in hypodiploid nuclei incubated for 72 hrs by PI staining based flow cytometry analysis. It counts as functional. To be noted: dose 1-10 µM. Put shortly:
as §1

Data set [25] concerns HaCaT. The data set is described as follows: Cytotoxicity against human HaCaT cells assessed as mortality rate at 50 uM incubated for 72 hrs by MTT assay relative to control. Type of data set: toxicity, cell-based. The method in brief:
as §8

The source made the active and inactive calls. The calls are words filed in the database; no cut-off is given here. Bounds are passed on as bounds.

13 molecules from ChEMBL document CHEMBL6114987, “Identification of the first-in-class dual inhibitor targeting BAG3 and HSP70 proteins to disrupt multiple chaperone pathways” (Eur J Med Chem, 2025) can be followed below.

T1 sequence (O95817 whole entry): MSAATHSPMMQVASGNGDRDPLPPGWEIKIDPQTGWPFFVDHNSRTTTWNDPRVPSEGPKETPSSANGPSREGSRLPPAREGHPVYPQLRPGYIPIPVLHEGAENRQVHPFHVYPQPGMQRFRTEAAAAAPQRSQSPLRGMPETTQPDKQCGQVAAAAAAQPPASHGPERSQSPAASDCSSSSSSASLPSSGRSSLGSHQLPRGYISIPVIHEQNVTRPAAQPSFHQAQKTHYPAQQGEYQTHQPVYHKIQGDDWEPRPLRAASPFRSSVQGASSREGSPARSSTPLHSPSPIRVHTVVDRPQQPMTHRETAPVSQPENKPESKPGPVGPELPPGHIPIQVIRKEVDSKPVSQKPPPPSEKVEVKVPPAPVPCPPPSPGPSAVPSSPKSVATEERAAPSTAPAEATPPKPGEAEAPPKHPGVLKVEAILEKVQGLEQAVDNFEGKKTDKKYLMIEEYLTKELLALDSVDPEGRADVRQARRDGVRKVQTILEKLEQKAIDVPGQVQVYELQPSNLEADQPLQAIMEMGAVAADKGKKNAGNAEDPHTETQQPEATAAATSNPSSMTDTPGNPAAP

Take `CCCCNC(=O)C(c1cc(O)ccc1Br)N(CC(C)CC)C(=O)Cn1cc(-c2cccc(OC)c2)nn1` (stereo not given): the result in data set [1] was inactive.
Still for that read-out and setting: the same measure for `CCCCNC(=O)C(c1ccccc1Br)N(C(=O)Cn1cc(CCC(C)C)nn1)c1ccc(Cl)cc1` (stereo not given): “inactive”.
In general, Kd refers to a measure of binding affinity in units of concentration. For orientation: mortality means the share of the test organisms that died. Usually IC50 stands for the midpoint of a concentration-inhibition curve. Consider `CCCCNC(=O)C(c1c[nH]c(=O)[nH]c1=O)N(CC(C)CC)C(=O)Cn1cc(-c2cc(C)c(C)cc2C)nn1` (stereo not given), for which the result with HeLa [2] was Active. Besides, the Activity entry in the data set with HeLa [3] is “Dose-dependent-effect”; in the data set with HeLa [4] it was “Dose-dependent-effect”; in the data set listed under Homo sapiens [5] it was 40%; in the data set with HeLa [6], “Dose-dependent-effect”; in the data set with HeLa [8], 18.6%; in the data set with HaCaT [9] it was “Non-toxic”. Further, the Activity in the data set with HeLa [10] was 26.2%; in the data set on HeLa [11], 23%; in the data set filed under Homo sapiens [12] it was 20%; with HaCaT [14] it was “Non-toxic”; with HeLa [15] it was “Dose-dependent-effect”; in the data set with HaCaT [16], “Non-toxic”. For the same molecule, the Activity entry was “Non-toxic” in the data set on HaCaT [17] and “Dose-dependent-effect” in the data set with HeLa [18]. The result in the data set with HeLa [7] was inactive. In data set [13], the Kd worked out at 33.8 µM. The mortality in the data set on HeLa [19] stood at 70%. The IC50 in the data set on HeLa [20] turned out to be 49.5 µM.
Take `CCCCNC(=O)C(c1ccc(C(F)(F)F)cc1)N(CCC)C(=O)Cn1cc(-c2cccc(C)c2)nn1` (stereo not given): the solubility result in data set [21] is given as “Insoluble”.
Take `CCOC(=O)CN1C(=O)S/C(=C\c2ccc(O)c(O)c2)C1=O`: in the data set listed under Homo sapiens [22], the result was inactive. The IC50 was 16.6 µM in the data set with A-375, 32.3 µM in the data set with A549 and > 50 µM with HeLa [20].
With `CCCCNC(=O)C(c1ccc(Cl)nc1)N(CC(C)CC)C(=O)Cn1cc(C(C)(O)c2ccc(F)cc2)nn1` (stereo not given), the Kd result in data set [23] was “Not_determined”. For the same molecule, in [1], the outcome was inactive.
`CCCCNC(=O)C(c1ccccc1Br)N(Cc1ccccc1)C(=O)Cn1cc(-c2ccccc2)nn1` (stereo not given): the result in data set [1] was inactive.
For the molecule `Cc1ccc(S(=O)(=O)CNC(=O)C(c2ccccc2Br)N(Cc2ccccc2)C(=O)Cn2cc(-c3ccccc3)nn2)cc1` (stereo not given), the result in data set [1] was inactive.
Same read-out and setting: the same measure for `CCCCNC(=O)C(c1c(Br)ccnc1Cl)N(CC(C)CC)C(=O)Cn1cc(-c2cccc(O)c2)nn1` (stereo not given): “inactive”.
As for `CCn1c(=O)/c(=C2\Sc3ccccc3N2C)s/c1=C\c1cccc[n+]1C`, the Activity in the data set filed under Homo sapiens [5] is 43%; with HeLa [24], “Dose-dependent-effect”; in the data set listed under Homo sapiens [12] it was 30%. In addition, the Kd in data set [13] amounted to 41 µM. Moreover, the result in data set [1] was inactive.
For `CCCCNC(=O)C(c1ccccc1Br)N(Cc1ccccc1)C(=O)Cn1cc(CCC(C)C)nn1` (stereo not given), in [1], the result was inactive.
On to `CCCCNC(=O)C(c1ccc2cn[nH]c2c1)N(CC(C)CC)C(=O)Cn1cc(-c2cc(C)ccc2C)nn1` (stereo not given), for which the mortality was 60% with HaCaT [25] and 70% with HeLa [19].
As for `CCCCNC(=O)C(c1ccccc1Br)N(CC(C)CC)C(=O)Cn1cc(CCC(C)C)nn1` (stereo not given), in data set [1], the result was inactive.
